Columns and labels:
[1] = Total absorption was estimated by area under curve (AUC) after intraduodenal administration in rat; parameters: concentration or dose not given beside the values; details: in vivo, id
[2] = molecular target: T1, Endothelin receptor type B (Homo sapiens, UniProt P24530); test: Inhibitory activity was evaluated against human Endothelin B receptor
T1 sequence (P24530 whole entry): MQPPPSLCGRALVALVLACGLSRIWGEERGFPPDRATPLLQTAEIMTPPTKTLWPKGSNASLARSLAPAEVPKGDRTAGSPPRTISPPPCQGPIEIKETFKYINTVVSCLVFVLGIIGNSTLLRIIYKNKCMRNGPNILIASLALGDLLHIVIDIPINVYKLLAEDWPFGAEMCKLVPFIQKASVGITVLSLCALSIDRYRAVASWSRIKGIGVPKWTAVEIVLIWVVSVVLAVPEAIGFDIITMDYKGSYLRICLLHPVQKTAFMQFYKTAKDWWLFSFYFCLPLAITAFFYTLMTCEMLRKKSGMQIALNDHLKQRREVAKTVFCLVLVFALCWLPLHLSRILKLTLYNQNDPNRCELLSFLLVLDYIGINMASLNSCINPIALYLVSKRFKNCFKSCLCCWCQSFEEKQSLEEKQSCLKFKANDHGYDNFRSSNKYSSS
How it was run: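 Human ETA or ETB receptors expressed in CHO cells. Binding inhibition tested at 11 concentrations from 10⁻¹⁰ to 10⁻⁵ M, in duplicate. IC50 is the mean of at least 2 measurements (n = 2).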

[3] = Partition coefficient by standard shake-flask techniquesat 37 C, using octanol and cyclohexane; assay type: physicochemical
How it was run: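 Shake-flask partitioning at 37 °C. About 1 mg of compound dissolved in 4.5 mL 0.05 M PIPES, pH 6.5. Aqueous aliquot shaken 2 h with an equal volume of octanol (H-bonding) or cyclohexane (non-H-bonding), then centrifuged. Both phases assayed by HPLC. Delta log P is derived from the octanol and cyclohexane log D values. Mean of at least two determinations.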

[4] = molecular target: T2, Endothelin-1 receptor (Homo sapiens, UniProt P25101); test: Inhibitory activity was evaluated against human Endothelin A receptor
T2 sequence (P25101 whole entry): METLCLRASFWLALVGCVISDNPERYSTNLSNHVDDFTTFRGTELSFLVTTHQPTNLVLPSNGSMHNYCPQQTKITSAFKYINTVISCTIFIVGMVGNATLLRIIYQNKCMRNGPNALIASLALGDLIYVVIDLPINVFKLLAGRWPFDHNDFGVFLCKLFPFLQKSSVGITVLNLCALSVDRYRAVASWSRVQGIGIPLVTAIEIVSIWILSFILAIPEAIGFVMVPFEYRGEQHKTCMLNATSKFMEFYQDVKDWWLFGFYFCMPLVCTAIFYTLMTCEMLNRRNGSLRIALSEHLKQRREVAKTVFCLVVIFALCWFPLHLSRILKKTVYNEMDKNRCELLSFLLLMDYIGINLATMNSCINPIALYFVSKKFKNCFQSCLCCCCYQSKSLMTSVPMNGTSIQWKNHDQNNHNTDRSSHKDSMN
How it was run: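 Human ETA or ETB receptors expressed in CHO cells. Binding inhibition tested at 11 concentrations from 10⁻¹⁰ to 10⁻⁵ M, in duplicate.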

[5] = logD (pH 6.5); details: buffer
[6] = Oral bioavailability of compound at a dose of 10 mg/kg was determined in rat; assay type: ADME, organism-based; details: in vivo
How it was run: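 Male Sprague-Dawley rats, n = 4 per group. 10 mg/kg given by gavage or as a slow iv bolus into the jugular vein, 10 mg/mL in ethanol–propylene glycol–D5W (20:30:50) with 1 equiv NaOH. Tail-vein plasma sampled up to 12 h and assayed by HPLC after extraction. F is the dose-corrected ratio of oral to iv AUC0–∞.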

Compound | AUC [1] [ng·h/mL] | IC50 [2] [nM] | delta Log P [3] | IC50 [4] [nM] | logD [5] | bioavailability [6] [%]
Cc1[nH]c([C@@H](Cc2cn(C)c3ccccc23)NC(=O)[C@H](CC(C)C)N(C)C(=O)NC2CCCCC2)nc1C(=O)O | 247 | > 100000 | > 6 | 22 |  | 
Cc1[nH]c([C@@H](Cc2cn(C)c3ccccc23)NC(=O)[C@@H](CC(=O)NC2CCCCC2)CC(C)C)nc1C(=O)O | 81.7 | > 100000 | > 6.2 | 29 |  | 
Cc1oc([C@@H](Cc2cn(C)c3ccccc23)NC(=O)[C@H](CC(C)C)NC(=O)OC2CCCCC2)nc1C(=O)O | 1360 | > 100000 | 4.66 | 41 |  | 
Cn1c(=O)c2[nH]cnc2n(C)c1=O.O [THEOPHYLLINE] |  |  | 1.53 |  | -0.12 | 
Cc1[nH]c([C@@H](Cc2cn(C)c3ccccc23)NC(=O)[C@H](CC(C)C)OC(=O)NC2CCCCC2)nc1C(=O)O | 347 | 54000 | > 6.1 | 9.3 |  | 
Cc1oc([C@@H](Cc2cn(C)c3ccccc23)NC(=O)[C@H](CC(C)C)NC(=O)CC2CCCCC2)nc1C(=O)O |  | > 100000 | 3.78 |  |  | 
Cc1oc([C@@H](Cc2cn(C)c3ccccc23)NC(=O)[C@H](CC(C)C)NC(=O)N(C)C2CCCCC2)nc1C(=O)O | 833 | > 100000 | 4.05 | 25 |  | 
Cc1[nH]c([C@@H](Cc2cn(C)c3ccccc23)NC(=O)[C@H](CC(C)C)NC(=O)NC2CCCCC2)nc1C(=O)O | 4.33 | 34000 | 5.92 | 11 |  | 

Results, then the molecule that gave them:

AUC [1] [ng·h/mL] | IC50 [2] [nM] | delta Log P [3] | IC50 [4] [nM] | logD [5] | bioavailability [6] [%] | Compound
292 | > 100000 | 3.82 | 310 |  |  | Cc1oc([C@@H](Cc2cn(C)c3ccccc23)NC(=O)[C@@H](CC(=O)NC2CCCCC2)CC(C)C)nc1C(=O)O
 | > 90000 | 5.66 | 470 |  |  | Cc1[nH]c([C@@H](Cc2cn(C)c3ccccc23)NC(=O)[C@H](CC(C)C)NC(=O)CC2CCCCC2)nc1C(=O)O
103 | 20000 | 5.4 | 1.8 |  |  | Cc1[nH]c([C@@H](Cc2cn(C)c3ccccc23)NC(=O)[C@H](CC(C)C)NC(=O)N(C)C2CCCCC2)nc1C(=O)O
 |  | 2.45 |  | -0.85 |  | CCCN(Cc1ccc(-c2ccccc2-c2nnn[nH]2)cc1)c1ncccc1C(=O)O
1760 | 79000 | 3.71 | 17 |  |  | Cc1oc([C@@H](Cc2cn(C)c3ccccc23)NC(=O)[C@H](CC(C)C)OC(=O)OC2CCCCC2)nc1C(=O)O
 |  | 2.37 |  | 1.98 |  | COc1cccc(Oc2c(NS(=O)(=O)c3ccc(C(C)(C)C)cc3)ncnc2OCCO)c1
193 | > 100000 | > 6.1 | 220 |  |  | Cc1oc([C@@H](Cc2cn(C)c3ccccc23)NC(=O)[C@H](CC(C)C)NC(=O)NC2CCCCC2)nc1C(=O)O
168 | > 100000 | > 6.2 | 76 |  |  | Cc1[nH]c([C@@H](Cc2cn(C)c3ccccc23)NC(=O)[C@H](CC(C)C)NC(=O)OC2CCCCC2)nc1C(=O)O
983 | > 100000 | 4.59 | 450 |  |  | Cc1oc([C@@H](Cc2cn(C)c3ccccc23)NC(=O)[C@H](CC(C)C)N(C)C(=O)NC2CCCCC2)nc1C(=O)O
1840 | 90000 | 3.82 | 4.6 |  | 13.5 | Cc1oc([C@@H](Cc2cn(C)c3ccccc23)NC(=O)[C@H](CC(C)C)OC(=O)N(C)C2CCCCC2)nc1C(=O)O
815 | 48000 | 4.04 | 21 |  |  | Cc1oc([C@@H](Cc2cn(C)c3ccccc23)NC(=O)[C@H](CC(C)C)OC(=O)NC2CCCCC2)nc1C(=O)O

From ChEMBL document CHEMBL1129499, “Azole endothelin antagonists. 3. Using delta log P as a tool to improve absorption” (J Med Chem, 1996)
